The source made the active and inactive calls. No cut-off for these calls is given here.
Legend:
[1] = test system: B16-F10; assay: Induction of apoptosis in mouse B16F10 cells assessed as total apoptotic cells at IC50 after 72 hrs by annexin V-FITC/propidium iodide staining-based FACS analysis (reference value: 13.7 +/- 2.7%); assay type: functional
[2] = test system: B16-F10; assay: Induction of apoptosis in mouse B16F10 cells assessed as late apoptotic cells at IC50 after 72 hrs by annexin V-FITC/propidium iodide staining-based FACS analysis (reference value: 9.8 +/- 2.2%); assay type: functional
[3] = test system: B16-F10; assay: Induction of apoptosis in mouse B16F10 cells assessed as early apoptotic cells at 2 X IC50 after 72 hrs by annexin V-FITC/propidium iodide staining-based FACS analysis (reference value: 3.9 +/- 0.4%); assay type: functional
[4] = test system: B16-F10; assay: Induction of apoptosis in mouse B16F10 cells assessed as total apoptotic cells at 2 X IC50 after 72 hrs by annexin V-FITC/propidium iodide staining-based FACS analysis (reference value: 13.7 +/- 2.7%); assay type: functional
[5] = test system: B16-F10; assay: Induction of apoptosis in mouse B16F10 cells assessed as normal cells at IC50 after 72 hrs by annexin V-FITC/propidium iodide staining-based FACS analysis (reference value: 77.9 +/- 1.5%); assay type: functional
[6] = test system: B16-F10; assay: Induction of apoptosis in mouse B16F10 cells assessed as early apoptotic cells at IC50 after 72 hrs by annexin V-FITC/propidium iodide staining-based FACS analysis (reference value: 3.9 +/- 0.4%); assay type: functional
[7] = test system: B16-F10; assay: Induction of apoptosis in mouse B16F10 cells assessed as normal cells at 2 X IC50 after 72 hrs by annexin V-FITC/propidium iodide staining-based FACS analysis (reference value: 77.9 +/- 1.5%); assay type: functional
[8] = test system: B16-F10; assay: Induction of ROS generation in mouse B16F10 cells at IC50 to 2 X IC50 after 72 hrs by rhodamine123/propidium iodide staining-based FACS analysis; assay type: functional, cell-based
Procedure, shortened: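 B16F10 cells, 11·10^4 per well, treated 72 h at IC50 or 2×IC50, then given fresh medium with dihydrorhodamine 123 at a final 5 µg/mL for 30 min. Cells washed, resuspended in PBS and read by flow cytometry for Rh123 and PI fluorescence (excitation 500 nm, emission 536 nm). Rh123+ cells scored ROS-positive regardless of PI. Three experiments in duplicate, mean ± S.E.M.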

[9] = test system: B16-F10; assay: Induction of apoptosis in mouse B16F10 cells assessed as necrotic cells at IC50 after 72 hrs by annexin V-FITC/propidium iodide staining-based FACS analysis (reference value: 4.0 +/- 0.6%); assay type: functional
[10] = test system: B16-F10; assay: Cytotoxicity against mouse B16F10 cells after 72 hrs by MTT assay; assay type: functional, cell-based; details: B16-F10, 72 h
Procedure, shortened: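 B16F10 cells (DMEM, 2 mM glutamine, 10% heat-inactivated FCS, penicillin/streptomycin; subconfluent) seeded at 11·10^3 per well and exposed to 0–80 µg/mL for 72 h. Compounds were diluted from a 10 mg/mL stock in 50% DMSO/PBS. MTT 0.5 mg/mL for 2 h, formazan dissolved in DMSO, absorbance at 550 nm. Viability is relative to untreated controls; IC50 from four assays of six replicates, mean ± S.E.M.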

[11] = test system: B16-F10; assay: Induction of apoptosis in mouse B16F10 cells assessed as late apoptotic cells at 2 X IC50 after 72 hrs by annexin V-FITC/propidium iodide staining-based FACS analysis (reference value: 9.8 +/- 2.2%); assay type: functional
[12] = test system: B16-F10; assay: Induction of apoptosis in mouse B16F10 cells assessed as necrotic cells at 2 X IC50 after 72 hrs by annexin V-FITC/propidium iodide staining-based FACS analysis (reference value: 4.0 +/- 0.6%); assay type: functional
[13] = target: Protease (Human immunodeficiency virus 1, UniProt Q9YQ12); assay: Inhibition of HIV1 recombinant protease expressed in Escherichia coli using Abz-Ala-Arg-Val-Nle-Tyr(NO2)-Glu-Ala-Nle-NH2 as substrate by FRET assay
Chain of Protease (Q9YQ12 whole entry): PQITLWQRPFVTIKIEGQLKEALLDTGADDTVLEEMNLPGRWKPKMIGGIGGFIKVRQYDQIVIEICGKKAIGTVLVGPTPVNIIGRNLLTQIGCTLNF

SMILES: CC(=O)O[C@@H]1C[C@]2(C)[C@H]3CC=C4[C@@H]5CC(C)(C)CC[C@]5(C(=O)O)CC[C@@]4(C)[C@]3(C)CC[C@H]2C(C)(C)[C@H]1OC(C)=O
- Activity [1]: 61.6%
- Activity [2]: 52.9%
- Activity [3]: 29.6%
- Activity [4]: 88.9%
- Activity [5]: 31.4%
- Activity [6]: 8.7%
- Activity [7]: 9.7%
- Activity [8]: Active
- Activity [9]: 7.1%
- IC50 [10]: 44.1 µM
- Activity [11]: 59.3%
- Activity [12]: 1.5%

SMILES: CC1(C)CC[C@]2(C(=O)O)CC[C@]3(C)C(=CC[C@@H]4[C@@]5(C)CC[C@H](OC(=O)c6ccccc6)C(C)(C)[C@@H]5CC[C@]43C)[C@@H]2C1
- Activity [1]: 51.6%
- Activity [2]: 37.6%
- Activity [3]: 9.5%
- Activity [4]: 60%
- Activity [5]: 44.6%
- Activity [6]: 14%
- Activity [7]: 31.6%
- Activity [8]: Active
- Activity [9]: 3.8%
- IC50 [10]: 162 µM
- Activity [11]: 50.5%
- Activity [12]: 8.5%

SMILES: CC1(C)CC[C@]2(C(=O)OCc3ccccc3)CC[C@]3(C)C(=CC[C@@H]4[C@@]5(C)CC[C@H](OC(=O)CCC(=O)O)C(C)(C)[C@@H]5CC[C@]43C)[C@@H]2C1
- Activity [1]: 72.1%
- Activity [2]: 55.5%
- Activity [3]: 74%
- Activity [4]: 91.6%
- Activity [5]: 16.9%
- Activity [6]: 16.6%
- Activity [7]: 7.7%
- Activity [8]: inactive
- Activity [9]: 11.1%
- IC50 [10]: 23.2 µM
- Activity [11]: 17.6%
- Activity [12]: 0.7%

SMILES: CC1(C)CC[C@]2(C(=O)OCc3ccccc3)CC[C@]3(C)C(=CC[C@@H]4[C@@]5(C)C[C@@H](OC(=O)CCCC(=O)O)[C@H](O)C(C)(C)[C@@H]5CC[C@]43C)[C@@H]2C1
- Activity [1]: 25.2%
- Activity [2]: 14.6%
- Activity [3]: 59.1%
- Activity [4]: 78.9%
- Activity [5]: 73.3%
- Activity [6]: 10.6%
- Activity [7]: 20.2%
- Activity [8]: Active
- Activity [9]: 1.6%
- IC50 [10]: 63.2 µM
- Activity [11]: 19.8%
- Activity [12]: 0.9%

SMILES: CC(=O)O[C@@H]1C[C@]2(C)[C@H]3CC=C4[C@@H]5CC(C)(C)CC[C@]5(C(=O)OCc5ccccc5)CC[C@@]4(C)[C@]3(C)CC[C@H]2C(C)(C)[C@H]1O
- Activity [1]: 86%
- Activity [2]: 20%
- Activity [3]: 71.3%
- Activity [4]: 98.4%
- Activity [5]: 12.9%
- Activity [6]: 66%
- Activity [7]: 1.1%
- Activity [8]: Active
- Activity [9]: 1.2%
- IC50 [10]: 39.6 µM
- Activity [11]: 27.1%
- Activity [12]: 0.6%

SMILES: CCCCCC(=O)O[C@@H]1C[C@]2(C)[C@H]3CC=C4[C@@H]5CC(C)(C)CC[C@]5(C(=O)O)CC[C@@]4(C)[C@]3(C)CC[C@H]2C(C)(C)[C@H]1O
- Activity [1]: 61.4%
- IC50 [13]: 124 µM
- Activity [2]: 19%
- Activity [3]: 62.7%
- Activity [4]: 80.2%
- Activity [5]: 34.8%
- Activity [6]: 42.4%
- Activity [7]: 18.9%
- Activity [8]: Active
- Activity [9]: 3.9%
- IC50 [10]: 34.6 µM
- Activity [11]: 17.5%
- Activity [12]: 1.1%

SMILES: CC1(C)CC[C@]2(C(=O)OCc3ccccc3)CC[C@]3(C)C(=CC[C@@H]4[C@@]5(C)CC[C@H](OC(=O)CCCC(=O)O)C(C)(C)[C@@H]5CC[C@]43C)[C@@H]2C1
- Activity [1]: 58.4%
- Activity [2]: 37.9%
- Activity [3]: 65.8%
- Activity [4]: 90.4%
- Activity [5]: 25.8%
- Activity [6]: 20.6%
- Activity [7]: 8.1%
- Activity [8]: inactive
- Activity [9]: 15.9%
- IC50 [10]: 29.9 µM
- Activity [11]: 24.6%
- Activity [12]: 1.6%

SMILES: CC1(C)CC[C@]2(C(=O)OCc3ccccc3)CC[C@]3(C)C(=CC[C@@H]4[C@@]5(C)C[C@@H](OC(=O)c6ccccc6C(=O)O)[C@H](O)C(C)(C)[C@@H]5CC[C@]43C)[C@@H]2C1
- Activity [1]: 64.7%
- IC50 [13]: 0.8 µM
- Activity [2]: 22.5%
- Activity [3]: 43.6%
- Activity [4]: 89.7%
- Activity [5]: 32.8%
- Activity [6]: 42.2%
- Activity [7]: 2.9%
- Activity [8]: inactive
- Activity [9]: 2.5%
- IC50 [10]: 73.2 µM
- Activity [11]: 46.2%
- Activity [12]: 7.5%

SMILES: CCCC(=O)O[C@@H]1C[C@]2(C)[C@H]3CC=C4[C@@H]5CC(C)(C)CC[C@]5(C(=O)O)CC[C@@]4(C)[C@]3(C)CC[C@H]2C(C)(C)[C@H]1O
- Activity [1]: 77.7%
- Activity [2]: 22.1%
- Activity [3]: 53%
- Activity [4]: 83%
- Activity [5]: 21%
- Activity [6]: 55.6%
- Activity [7]: 10.2%
- Activity [8]: Active
- Activity [9]: 1.2%
- IC50 [10]: 107 µM
- Activity [11]: 30%
- Activity [12]: 6.8%

SMILES: CCC(=O)O[C@H]1CC[C@]2(C)[C@H]3CC=C4[C@@H]5CC(C)(C)CC[C@]5(C(=O)O)CC[C@@]4(C)[C@]3(C)CC[C@H]2C1(C)C
- Activity [1]: 74.4%
- Activity [2]: 27.4%
- Activity [3]: 44.3%
- Activity [4]: 60.8%
- Activity [5]: 24.3%
- Activity [6]: 47%
- Activity [7]: 37.2%
- Activity [8]: Active
- Activity [9]: 1.3%
- IC50 [10]: 161 µM
- Activity [11]: 16.5%
- Activity [12]: 2%

SMILES: CC(=O)O[C@H]1CC[C@]2(C)[C@H]3CC=C4[C@@H]5CC(C)(C)CC[C@]5(C(=O)O)CC[C@@]4(C)[C@]3(C)CC[C@H]2C1(C)C [ACETYL OLEANOLIC ACID]
- Activity [1]: 54.7%
- IC50 [13]: 3.4 µM
- Activity [2]: 40.3%
- Activity [3]: 14.6%
- Activity [4]: 48%
- Activity [5]: 39.5%
- Activity [6]: 14.4%
- Activity [7]: 46.3%
- Activity [8]: Active
- Activity [9]: 5.8%
- IC50 [10]: 64.7 µM
- Activity [11]: 33.4%
- Activity [12]: 5.7%

SMILES: CC1(C)CC[C@]2(C(=O)OCc3ccccc3)CC[C@]3(C)C(=CC[C@@H]4[C@@]5(C)CC[C@H](OC(=O)c6ccccc6C(=O)O)C(C)(C)[C@@H]5CC[C@]43C)[C@@H]2C1
- Activity [1]: 94.6%
- IC50 [13]: 0.4 µM
- Activity [2]: 30.3%
- Activity [3]: 66.9%
- Activity [4]: 95.4%
- Activity [5]: 3.9%
- Activity [6]: 64.3%
- Activity [7]: 3.7%
- Activity [8]: inactive
- Activity [9]: 1.5%
- IC50 [10]: 26.8 µM
- Activity [11]: 28.5%
- Activity [12]: 1%

— ChEMBL document CHEMBL3124882, “Semi-synthesis of acylated triterpenes from olive-oil industry wastes for the development of anticancer and anti-HIV agents” (Eur J Med Chem, 2014)
